Converted amounts (≈) assume the structure as drawn. The source made the active and inactive calls. The rule behind the calls is not given here.
Legend:
KBVIN [1] = assay: Inhibition of Pgp-mediated multidrug resistance in human KBVIN cells assessed as chemosensitization activity measured by increase in vincristine-induced cytotoxicity at 1 ug/mL by SRB assay relative to untreated control; format: cell-based
[2] = Cytotoxicity in human KBVIN cells by SRB assay; format: functional
Procedure, shortened: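 Cellular protein read by sulforhodamine B staining, absorbance 562 nm. GI50 is the concentration giving 50% lower absorbance than untreated cells, taken from replicate dose-response curves.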

KBVIN [3] = assay: Inhibition of Pgp in human KBVIN cells assessed as facilitation of in calcein-AM accumulation by […]; format: cell-based
Procedure, shortened: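 KB-Vin (MDR) cells, 10,000 per well, adhered one day in medium with 5% FBS. Pre-exposed to test compound at several concentrations for 30 min at 37 °C, then given fresh medium with 1 μM calcein-AM plus compound for 30 min at 37 °C. Washed with cold PBS in low light, lysed in 20 mM Tris-HCl, fluorescence read Ex 494/Em 517 nm. Verapamil as inhibitor control; two or more independent experiments.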

For `CCc1cc(=O)c2ccc3c(c2o1)[C@@H](OC(=O)Cc1ccccc1)[C@@H](OC(=O)Cc1ccccc1)C(C)(C)O3`, the fold change (FC) (KBVIN [1]) was 81.3 and the GI50 [2] was 8.33 µg/mL (≈ 15.8 µM).
With `CCc1cc(=O)c2ccc3c(c2o1)[C@@H](OC(=O)c1ccccc1OC)[C@@H](OC(=O)c1ccccc1OC)C(C)(C)O3` the fold change (FC) (KBVIN [1]) was 28.1 and the GI50 [2] was over 31.5 µg/mL.
Compound `CCc1cc(=O)c2ccc3c(c2o1)[C@@H](OC(=O)/C=C/c1ccccc1)[C@@H](OC(=O)/C=C/c1ccccc1)C(C)(C)O3` has a fold change (FC) (KBVIN [1]) of 222 and a GI50 [2] of 9.44 µg/mL (≈ 17.1 µM).
Work on `CCc1cc(=O)c2ccc3c(c2o1)[C@@H](OC(=O)c1cccc(C(F)(F)F)c1)[C@@H](OC(=O)c1cccc(C(F)(F)F)c1)C(C)(C)O3` yielded a fold change (FC) (KBVIN [1]) of under 12.2 and a GI50 [2] of over 31.5 µg/mL.
`CCc1cc(=O)c2ccc3c(c2o1)[C@@H](OC(=O)CCc1ccccc1)[C@@H](OC(=O)CCc1ccccc1)C(C)(C)O3` showed a fold change (FC) (KBVIN [1]) of 106 and a GI50 [2] of 10.1 µg/mL (≈ 18.2 µM).
In the case of `CCc1cc(=O)c2ccc3c(c2o1)[C@@H](OC(=O)N(C)C)[C@@H](OC(=O)N(C)C)C(C)(C)O3`, the fold change (FC) (KBVIN [1]) is reported as under 12.2 and the GI50 [2] is reported as over 20 µg/mL.
Work on `CCc1cc(=O)c2ccc3c(c2o1)[C@@H](OC(=O)c1cccc(OC)c1)[C@@H](OC(=O)c1cccc(OC)c1)C(C)(C)O3` yielded a fold change (FC) (KBVIN [1]) of 27.1 and a GI50 [2] of over 35.8 µg/mL.
In the case of `CCc1cc(=O)c2ccc3c(c2o1)[C@@H](OC(=O)N1CCCC1)[C@@H](OC(=O)N1CCCC1)C(C)(C)O3`, the fold change (FC) (KBVIN [1]) is reported as 24.9 and the GI50 [2] is reported as over 20 µg/mL.
Work on `CCc1cc(=O)c2ccc3c(c2o1)[C@@H](OC(=O)N(CC)CC)[C@@H](OC(=O)N(CC)CC)C(C)(C)O3` yielded a fold change (FC) (KBVIN [1]) of 116 and a GI50 [2] of over 20 µg/mL.
For `CCc1ccc(C(=O)O[C@@H]2c3c(ccc4c(=O)cc(CC)oc34)OC(C)(C)[C@@H]2OC(=O)c2ccc(CC)cc2)cc1`, the fold change (FC) (KBVIN [1]) was 20.3 and the GI50 [2] was over 13.6 µg/mL.
With `CCc1cc(=O)c2ccc3c(c2o1)[C@@H](OC(=O)c1cccc(C#N)c1)[C@@H](OC(=O)c1cccc(C#N)c1)C(C)(C)O3` the fold change (FC) (KBVIN [1]) was 160 and the GI50 [2] was over 2.5 µg/mL.
`CCc1cc(=O)c2ccc3c(c2o1)[C@@H](OCc1ccccc1)[C@@H](OCc1ccccc1)C(C)(C)O3` showed a fold change (FC) (KBVIN [1]) of 40.7 and a GI50 [2] of over 15.7 µg/mL.
`CCc1cc(=O)c2ccc3c(c2o1)[C@@H](OC(=O)N1CCCCC1)[C@@H](OC(=O)N1CCCCC1)C(C)(C)O3` showed a fold change (FC) (KBVIN [1]) of 22.2 and a GI50 [2] of over 20 µg/mL.
In the case of `CCc1cc(=O)c2ccc3c(c2o1)[C@@H](OC(=O)c1ccccc1C(F)(F)F)[C@@H](OC(=O)c1ccccc1C(F)(F)F)C(C)(C)O3`, the fold change (FC) (KBVIN [1]) is reported as under 12.2 and the GI50 [2] is reported as over 31.5 µg/mL.
For `CCc1cc(=O)c2ccc3c(c2o1)[C@@H](OC(=O)c1ccc(C)cc1)[C@@H](OC(=O)c1ccc(C)cc1)C(C)(C)O3`, the fold change (FC) (KBVIN [1]) was 349 and the GI50 [2] was 20.6 µg/mL (≈ 39.1 µM).
For `CCc1cc(=O)c2ccc3c(c2o1)[C@@H](OC(=O)c1ccc([N+](=O)[O-])cc1)[C@@H](OC(=O)c1ccc([N+](=O)[O-])cc1)C(C)(C)O3`, the fold change (FC) (KBVIN [1]) was 203 and the GI50 [2] was over 34 µg/mL.
In the case of `CCc1cc(=O)c2ccc3c(c2o1)[C@@H](OC(=O)c1ccc(C(F)(F)F)cc1)[C@@H](OC(=O)c1ccc(C(F)(F)F)cc1)C(C)(C)O3`, the fold change (FC) (KBVIN [1]) is reported as 16.3 and the GI50 [2] is reported as over 31.5 µg/mL.
For `COc1ccc(CCN(C)CCCC(C#N)(c2ccc(OC)c(OC)c2)C(C)C)cc1OC` (configuration not stated) [VERAPAMIL], the fold change (FC) (KBVIN [1]) was 141 and the GI50 [2] was over 31.5 µg/mL.
For `CCc1cc(=O)c2ccc3c(c2o1)[C@@H](OC(=O)c1ccc(C#N)cc1)[C@@H](OC(=O)c1ccc(C#N)cc1)C(C)(C)O3`, the fold change (FC) (KBVIN [1]) was 188, the GI50 [2] was over 5.5 µg/mL and the inhibition (KBVIN [3]) was “Active”.
Work on `CCc1cc(=O)c2ccc3c(c2o1)[C@@H](OC(=O)Cc1ccc(OC)cc1)[C@@H](OC(=O)Cc1ccc(OC)cc1)C(C)(C)O3` yielded a fold change (FC) (KBVIN [1]) of 34.4 and a GI50 [2] of 13.3 µg/mL (≈ 22.7 µM).
Work on `CCCCN(CCCC)C(=O)O[C@@H]1c2c(ccc3c(=O)cc(CC)oc23)OC(C)(C)[C@@H]1OC(=O)N(CCCC)CCCC` yielded a fold change (FC) (KBVIN [1]) of under 12.2 and a GI50 [2] of over 20 µg/mL.
With `CCc1cc(=O)c2ccc3c(c2o1)[C@@H](OC(=O)C1CCCCC1)[C@@H](OC(=O)C1CCCCC1)C(C)(C)O3` the fold change (FC) (KBVIN [1]) was under 12.2 and the GI50 [2] was over 20 µg/mL.
For `CCc1cc(=O)c2ccc3c(c2o1)[C@@H](OC(=O)c1ccccc1)[C@@H](OC(=O)c1ccccc1)C(C)(C)O3`, the fold change (FC) (KBVIN [1]) was under 12.2 and the GI50 [2] was 8.79 µg/mL (≈ 17.6 µM).
With `CCc1cc(=O)c2ccc3c(c2o1)[C@@H](OC(=O)c1ccc(OC)cc1)[C@@H](OC(=O)c1ccc(OC)cc1)C(C)(C)O3` the fold change (FC) (KBVIN [1]) was 257, the GI50 [2] was 9 µg/mL (≈ 16.1 µM) and the inhibition (KBVIN [3]) was “Active”.
Compound `CCc1cc(=O)c2ccc3c(c2o1)[C@@H](OC(=O)/C=C/c1ccc(OC)cc1)[C@@H](OC(=O)/C=C/c1ccc(OC)cc1)C(C)(C)O3` has a fold change (FC) (KBVIN [1]) of 287 and a GI50 [2] of over 36.4 µg/mL.
